# Granule exo inh = blocks lytic granule exocytosis | TALL-104 LAMP-1 surface exposure, flow cytometry; cells stimulated with thapsigargin and PMA | inhibition, % at 10 µM | hit rate 0.66% among 360,000;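 active = inhibition above about 55%, limit read from the data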
# CHOP UPR activ = activators of apoptotic arm of unfolded protein response (CHOP); CHO-CHOP luciferase reporter, UPR activation, luminescence; percent of tunicamycin response over DMSO baseline; activation, % at 10 µM; hit rate 0.34% among 330,000; AID 449763;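 active = at 10 µM dose, activation of 40% or more, normalized to positive control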;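 note: 100% = tunicamycin at 10 µg/mL and 0% = DMSO alone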
#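 Test system: CHO CHOP reporter cells. Input: 500 CHO-CHOP cells per well. Medium: F12 with 10% FBS. Technique: luciferase luminescence. Measure: percent activation relative to tunicamycin control. Dosing: 10 µM compound, 0.5% DMSO. Timing: 16-18 h cell attachment, then 6 h compound exposure, 37 °C.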
# Mdm2 MdmX PPI = human Mdm2/MdmX binding inhibition | O15151+Q00987 | hit rate 3% among 330,000 | inhibition, % at 8 µM | AID 485346 | SaOS-2 split-luciferase Mdm2/MdmX complementation, luminescence;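 active = inhibition of at least 50% at 8 µM in the primary screen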
# XBP1 UPR activ = adaptive UPR (XBP1) activation. activation, % at 20 µM. CHO-XBP1 luciferase reporter, IRE1-XBP1 UPR activation, luminescence; percent of tunicamycin response, DMSO as zero. hit rate 0.33% among 330,000;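 active = versus positive control, 20 µM dose yields 30% or more activation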;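 note: 100% = tunicamycin at 10 µg/mL and 0% = DMSO only wells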
#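 Material: CHO-XBP1 cells stably carrying IRE1-XBP1-driven luciferase reporter | Medium: F12 with 10% serum | Compound dosing: 20 µM single concentration, DMSO 1% | Incubation: Overnight seeding at 37 °C, 6 h compound treatment at 37 °C | Detection: Steady-Glo luminescence read | Read-out basis: % activation of reporter signal versus tunicamycin and DMSO controls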
# ABHD5 PLIN5 PPI = ABHD5-PLIN5 protein interaction inhibition | Q00G26+Q8WTS1 | AID 602281 | inhibition, % at 4 µM | hit rate 0.78% among 360,000 | Split G. princeps luciferase complementation, luminescence, 4 h;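 active = inhibition above the mean inhibition across every tested compound plus 3 SD, cut at about 22% in these data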;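 note: 0% = DMSO only wells and the 100% control is not disclosed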
# Target sequence (Q00G26 whole entry, looked up): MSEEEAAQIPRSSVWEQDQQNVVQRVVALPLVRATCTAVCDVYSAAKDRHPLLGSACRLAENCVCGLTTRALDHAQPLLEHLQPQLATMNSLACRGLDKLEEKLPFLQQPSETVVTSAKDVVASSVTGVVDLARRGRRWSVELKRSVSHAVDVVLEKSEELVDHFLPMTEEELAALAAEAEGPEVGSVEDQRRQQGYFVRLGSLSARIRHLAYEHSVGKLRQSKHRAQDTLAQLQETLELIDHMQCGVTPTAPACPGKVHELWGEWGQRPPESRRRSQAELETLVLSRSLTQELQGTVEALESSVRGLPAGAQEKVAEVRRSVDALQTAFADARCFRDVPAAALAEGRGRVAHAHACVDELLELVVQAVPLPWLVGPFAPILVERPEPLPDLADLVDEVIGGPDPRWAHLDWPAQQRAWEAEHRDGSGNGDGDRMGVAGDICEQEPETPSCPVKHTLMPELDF
# Target sequence (Q8WTS1 whole entry, looked up): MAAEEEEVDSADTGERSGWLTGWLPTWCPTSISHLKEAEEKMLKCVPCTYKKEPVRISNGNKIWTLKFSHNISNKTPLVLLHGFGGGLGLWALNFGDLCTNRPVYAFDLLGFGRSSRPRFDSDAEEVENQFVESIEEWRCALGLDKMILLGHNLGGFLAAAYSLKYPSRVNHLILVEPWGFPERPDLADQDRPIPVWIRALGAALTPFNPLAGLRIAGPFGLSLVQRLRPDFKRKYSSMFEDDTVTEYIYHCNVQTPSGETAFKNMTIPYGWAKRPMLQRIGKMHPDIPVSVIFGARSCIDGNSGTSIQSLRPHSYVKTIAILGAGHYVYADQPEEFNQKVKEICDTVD
# Mdm2-MdmX conf = human Mdm2/MdmX binding inhibition, confirmed; inhibition, % at 8 µM; hit rate 55% among 10,000; luminescent assay; AID 489028; shares compounds with Mdm2 MdmX PPI; in the data active = inhibition above about 40%
# Full FLuc ctr = counter-screen for Mdm2/MdmX inhibitors: full-length luciferase; inhibition, % at 8 µM; hit rate 77% among 6,200; AID 504607; shares compounds with Mdm2 MdmX PPI; SaOS-2 full-length luciferase counterscreen, luminescence;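 active = mean inhibition at 8 µM reaching about 37%, which flags the compound as non-specific, limit read from the data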;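 note: p53-null SaOS-2 cells with luciferase driven by a doxycycline-inducible promoter; compound on cells about two nights before reading with doxycycline added after day one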
# Starred values were filed as active, the others as inactive; x = no result given. This is a sample that favours compounds with a hit; in the whole collection about 4% have one here.
SMILES,Granule exo inh,CHOP UPR activ,Mdm2 MdmX PPI,XBP1 UPR activ,ABHD5 PLIN5 PPI,Mdm2-MdmX conf,Full FLuc ctr
CC(=O)c1ccc(NC(=O)C2CCCN(c3ncnc4c3nc3n4CCCCC3)C2)cc1 (stereo not given),1.6,-1.7,29.5,2.8,-6.3,x,x
COc1ccc(C(=O)NC(=S)NNC(=O)c2ccc(C)cc2)cc1,1.6,-2.9,48.9,3.2,-2.2,x,x
OCCCNc1c2c(nc3cc(-c4ccc(Cl)cc4)nn13)CCC2,1.3,4.8,4.5,3.8,-0.4,x,x
COc1ccc2c(c1)N(C)/C(=C/c1cccc[n+]1C)S2,3.7,-1.6,71.8*,-1.0,4.4,35.2,64.1*
CC(=O)/C(C#N)=C1\NC(=O)C(Cc2ccc(F)cc2)S1 (stereo not given),-8.8,0.2,2.7,-0.9,-7.7,x,x
O=C(Nc1nc2ccccc2s1)c1cc(-c2ccccc2)nn1-c1ccccc1,-6.0,7.2,86.0*,0.0,-1.1,47.0*,109.6*
O=C(O)/C=C/C(=O)Nc1ccc(Oc2ccccc2)cc1,5.6,3.0,-13.1,-0.3,5.0,x,x
COc1cc(/C=C/c2ccc3cccc(O)c3n2)cc(Br)c1OC,21.5,21.4,93.0*,119.8*,-3.3,10.8,x
O=C(Nc1ccccc1N1CCCC1)c1ccc(Cl)c(S(=O)(=O)N2CCOCC2)c1,-15.9,1.8,0.5,4.0,-9.9,x,x
N#Cc1ccc(Nc2nc(-c3ccc(O)cc3O)cs2)cc1C(F)(F)F,-2.8,6.3,68.8*,11.4,-32.1,60.8*,55.0*
COc1cccc(C(=O)O/N=C(\N)Cc2ccc(Cl)cc2)c1,-6.9,3.9,28.6,1.4,-6.2,x,x
Cc1csc2nc(O)c(C(=O)NC3CCCCC3)c(=O)n12,-0.4,2.7,62.9*,-2.3,-4.2,65.8*,35.0
CC1CCCCN1C(=O)CSc1nc(C2CC2)nc2c1cnn2-c1ccccc1 (stereo not given),-3.8,-1.9,53.9*,-3.2,-8.7,9.4,x
COc1ccc(C=C2c3ccccc3C(=O)c3ccccc32)c(OC)c1,10.5,4.3,65.8*,19.8,-0.9,57.4*,97.1*
CC(C)=CCC/C(C)=C/CNC(=O)C[C@H]1C[C@H](C(=O)N2CCOCC2)[C@@]2(CCC3CCCC3)c3[nH]c4cc(CCC(=O)N(C)C)ccc4c3CCN2C1=O,3.6,9.4,77.1*,21.3,-0.2,20.6,x
CCOC(=O)/C(C#N)=C/c1c[nH]c2ccccc12,-4.1,4.0,-43.0,6.6,4.2,x,x
Cc1onc(-c2ccccc2Cl)c1C(=O)Nc1cccc2cccnc12,51.1,-0.4,64.5*,0.3,-4.6,17.3,x
Cn1cc(/C=N/n2cnc3scc(-c4ccc(Cl)cc4)c3c2=O)c2ccccc21,0.1,1.4,73.0*,7.3,-5.2,62.9*,63.2*
CCCC(=O)NC(c1ccc(N(C)C)cc1)c1ccc2cccnc2c1O (stereo not given),5.4,16.2,80.0*,13.6,19.9,79.8*,29.9
COc1ccccc1N1CCN(C(=O)C(C)NC(=O)c2ccco2)CC1 (stereo not given),-1.4,5.7,-3.8,-4.2,-2.1,x,x
O=C(Nc1ccccc1)N1CCN(Cc2ccc(Cl)cc2)CC1,-10.7,3.4,1.4,2.9,1.8,x,x
COc1ccc(OC)c(C(=O)c2ccccc2)c1,-2.0,0.4,21.5,0.4,-1.9,x,x
Cc1ccc(C)c(CN2C(=O)c3ccccc3S(=O)c3ccc(C(=O)NCCCN4CCCC4)cc32)c1 (stereo not given),2.9,0.0,50.8*,1.1,11.8,16.4,x
C=CCSC1=Nc2sccc2C2=NC(=O)CN12,0.5,-0.6,-5.9,-3.2,-2.2,x,x
O=C(N/N=C/c1ccccc1C(=O)O)c1ccc(COc2cccc3cccnc23)cc1,-0.2,0.4,4.6,-1.7,-3.8,x,x
SMILES,Granule exo inh,CHOP UPR activ,Mdm2 MdmX PPI,XBP1 UPR activ,ABHD5 PLIN5 PPI,Mdm2-MdmX conf,Full FLuc ctr
O=c1cc(O)c2sc(Nc3ccc(F)cc3)nc2[nH]1,-6.8,-0.8,65.7*,0.0,-76.2,47.5*,42.5*
Cc1cc(C)c2c(c1)/C(=C/C(=O)c1ccc(Br)s1)C(=O)N2,10.9,-9.4,96.2*,-9.3,4.6,41.4*,87.5*
O=[N+]([O-])c1cc(-c2nc(-c3ccncc3)no2)ccc1Cl,1.4,4.9,99.0*,-2.8,8.0,81.1*,23.3
CC(=O)c1cccc(NC(=O)CSc2nc(C3CC3)nc3ccccc23)c1,13.0,0.4,36.2,-3.3,8.3,x,x
O=S(=O)(c1ccc2ccccc2c1)N1CCN=C1SCc1cccnc1,0.8,-2.7,8.1,3.8,-2.8,x,x
Cc1ccc(C(=O)O/N=C(\N)c2ccccn2)c(C)c1,1.3,-9.9,99.0*,-8.3,0.5,97.9*,51.5*
CCN(CC)c1ccc(/C=N/Nc2nc3ccccc3[nH]2)c(O)c1,4.6,13.3,58.5*,23.5,-10.8,74.2*,39.6*
CCCS(=O)(=O)N1CCN(C(=O)c2cc(OC)cc(OC)c2)CC1,0.1,1.0,8.9,1.6,8.8,x,x
COc1cc(O)c2c(=O)c3c(OC)c(O)ccc3oc2c1,38.6,3.0,-43.1,13.8,4.3,x,x
CCc1cc(C(=O)N2CCc3c([nH]c4ccccc34)C2c2ccc(OC)cc2F)no1 (stereo not given),-1.4,1.6,83.3*,-2.3,-5.5,85.0*,34.5
CC(C)(C)c1cc(Cl)c(O)c(NC(=S)NC(=O)c2cccnc2)c1,-2.1,3.8,57.3*,6.1,-0.4,52.6*,35.2
COc1ccc(C(=O)Nc2c(O)ccc3ccccc23)cc1,7.3,-0.2,27.0,0.0,-6.9,x,x
Cc1c(-c2cccc(Cl)c2)nc2ccccc2c1C(=O)OC/C(O)=C(\C#N)c1nc2ccccc2[nH]1,-1.2,0.4,70.0*,15.7,-1.7,11.2,x
Cc1c(C(=O)O)c2cc(O)ccc2n1-c1ccccc1,-4.6,1.2,12.2,-1.5,-4.9,x,x
Cc1cccc(NC(=O)c2nc[nH]c2C(=O)Nc2ccccc2F)c1,22.3,x,x,x,-7.0,x,x
COC(=O)c1cn(C(=O)/C=C/c2ccc(OC)c(OC)c2)c2ccccc12,2.8,5.2,92.3*,-1.2,-0.8,66.2*,39.1*
COc1ccc(NS(=O)(=O)c2ccc(Cl)s2)cn1,-8.6,1.0,-11.5,-1.6,5.8,x,x
Cc1c(C(=O)OC/C(O)=C(\C#N)c2nc3ccccc3[nH]2)oc2ccc(Br)cc12,-2.1,2.7,84.6*,2.1,3.4,14.3,x
CCCCC(=O)Nc1ccc(C(=O)NNC(=O)c2ccc(C)c(Br)c2)cc1,-2.0,-0.5,65.1*,0.2,7.9,30.9,43.4*
